In ChEMBL document CHEMBL1629705, “PSI-7851, a pronucleotide of beta-D-2'-deoxy-2'-fluoro-2'-C-methyluridine monophosphate, is a potent and pan-genotype inhibitor of hepatitis C virus replication” (Antimicrob Agents Chemother, 2010):
Activity calls are given as the source filed them. The rule behind the calls is not given here.

Columns and labels:
[1] = Cytotoxicity against human CEM cells assessed as inhibition of mitochondrial DNA synthesis; assay type: cell-based; conditions: CEM (CCRF-CEM) cells
In short: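 HepG2 or CEM cells incubated 14 days with compound up to 100 μM, ddC as control. Medium and compound replenished on days 7 and 11. Mitochondrial COXII gene and nuclear rDNA measured by multiplex quantitative RT-PCR.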

[2] = test system: Hepatitis C virus; assay: Antiviral activity against Hepatitis C virus assessed as log reduction in viral RNA at 1 uM after 3 weeks; assay type: functional, Hepacivirus hominis
In short: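 ET-lunet replicon cells seeded at 1 × 10^5/well without G418, treated at 0.1, 1 or 2 μM (final DMSO 0.5%). Passaged 1:3–1:4 every 3–4 days for 3 weeks with fresh compound. Then compound withdrawn and cells grown 3 more weeks in 0.25 mg/ml G418. HCV RNA by RT-PCR (ΔΔCt vs rRNA and DMSO controls, log change). Colonies fixed in formaldehyde and stained with crystal violet at 6 weeks.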

[3] = test system: Hepatitis C virus; assay: Antiviral activity against Hepatitis C virus isolate Con1 infected in human HuH-7 cells assessed as inhibition of viral RNA replication after 4 days by luciferase reporter gene assay; assay type: functional, Hepacivirus hominis; conditions: Con1, Huh-7, 96 h
In short: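 Genotype 1b Con1 subgenomic replicon cells (ET-lunet, 3,000 cells/well, firefly luciferase ET replicon; clone A, 1,500 cells/well) incubated 4 days with serially diluted compound. Replication read by luciferase luminescence and/or real-time RT-PCR.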

[4] = Cytotoxicity against human HepG2 cells; assay type: cell-based
In short: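 Cells treated 8 days with compound serially diluted from 100 μM in DMSO-containing medium, gemcitabine (1 μM) or DMSO control. Viability by MTS-type tetrazolium assay, absorbance at 490 nm with medium-only blanks. Value derived by comparison with DMSO control wells.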

[5] = test system: Hepatitis C virus; assay: Selectivity ratio of EC90 for Hepatitis C virus harboring NS5B polymerase S282T mutant gene to EC90 for Hepatitis C virus harboring wild-type NS5B polymerase; assay type: functional, Hepacivirus hominis
In short: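 Clone A genotype 1b (Con1) replicon cells, wild-type or S282T mutant (selected with 2′-C-methyladenosine). 1,500 cells/well, 4 days with serially diluted compound. HCV RNA by real-time RT-PCR; EC90 from dose–response.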

[6] = target: DNA-directed RNA polymerase II subunit RPB1 (Homo sapiens, UniProt P24928); assay: Inhibition of human RNA polymerase 2 assessed as synthesis of RNA products at 1 uM
In short: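 In vitro transcription by HeLa nuclear extract from CMV immediate-early promoter DNA. Mix: 400 μM ATP, CTP and UTP, 16 μM GTP, [α-32P]GTP, 3 mM MgCl2, in 20 mM HEPES pH 7.9 buffer with KCl, EDTA, DTT and glycerol. Inhibitor up to 1 mM. 30°C for 60 min. RNA purified, run on 6% sequencing gel and quantified by phosphorimager.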

[7] = target: T1, DNA polymerase alpha catalytic subunit (Homo sapiens, UniProt P09884); assay: Inhibition of human DNA polymerase alpha assessed as incorporation of [alpha-32P]dCTP up to 1mM preincubated for 30 mins by whatman DE81 paper binding assay
T1 sequence (P09884 whole entry): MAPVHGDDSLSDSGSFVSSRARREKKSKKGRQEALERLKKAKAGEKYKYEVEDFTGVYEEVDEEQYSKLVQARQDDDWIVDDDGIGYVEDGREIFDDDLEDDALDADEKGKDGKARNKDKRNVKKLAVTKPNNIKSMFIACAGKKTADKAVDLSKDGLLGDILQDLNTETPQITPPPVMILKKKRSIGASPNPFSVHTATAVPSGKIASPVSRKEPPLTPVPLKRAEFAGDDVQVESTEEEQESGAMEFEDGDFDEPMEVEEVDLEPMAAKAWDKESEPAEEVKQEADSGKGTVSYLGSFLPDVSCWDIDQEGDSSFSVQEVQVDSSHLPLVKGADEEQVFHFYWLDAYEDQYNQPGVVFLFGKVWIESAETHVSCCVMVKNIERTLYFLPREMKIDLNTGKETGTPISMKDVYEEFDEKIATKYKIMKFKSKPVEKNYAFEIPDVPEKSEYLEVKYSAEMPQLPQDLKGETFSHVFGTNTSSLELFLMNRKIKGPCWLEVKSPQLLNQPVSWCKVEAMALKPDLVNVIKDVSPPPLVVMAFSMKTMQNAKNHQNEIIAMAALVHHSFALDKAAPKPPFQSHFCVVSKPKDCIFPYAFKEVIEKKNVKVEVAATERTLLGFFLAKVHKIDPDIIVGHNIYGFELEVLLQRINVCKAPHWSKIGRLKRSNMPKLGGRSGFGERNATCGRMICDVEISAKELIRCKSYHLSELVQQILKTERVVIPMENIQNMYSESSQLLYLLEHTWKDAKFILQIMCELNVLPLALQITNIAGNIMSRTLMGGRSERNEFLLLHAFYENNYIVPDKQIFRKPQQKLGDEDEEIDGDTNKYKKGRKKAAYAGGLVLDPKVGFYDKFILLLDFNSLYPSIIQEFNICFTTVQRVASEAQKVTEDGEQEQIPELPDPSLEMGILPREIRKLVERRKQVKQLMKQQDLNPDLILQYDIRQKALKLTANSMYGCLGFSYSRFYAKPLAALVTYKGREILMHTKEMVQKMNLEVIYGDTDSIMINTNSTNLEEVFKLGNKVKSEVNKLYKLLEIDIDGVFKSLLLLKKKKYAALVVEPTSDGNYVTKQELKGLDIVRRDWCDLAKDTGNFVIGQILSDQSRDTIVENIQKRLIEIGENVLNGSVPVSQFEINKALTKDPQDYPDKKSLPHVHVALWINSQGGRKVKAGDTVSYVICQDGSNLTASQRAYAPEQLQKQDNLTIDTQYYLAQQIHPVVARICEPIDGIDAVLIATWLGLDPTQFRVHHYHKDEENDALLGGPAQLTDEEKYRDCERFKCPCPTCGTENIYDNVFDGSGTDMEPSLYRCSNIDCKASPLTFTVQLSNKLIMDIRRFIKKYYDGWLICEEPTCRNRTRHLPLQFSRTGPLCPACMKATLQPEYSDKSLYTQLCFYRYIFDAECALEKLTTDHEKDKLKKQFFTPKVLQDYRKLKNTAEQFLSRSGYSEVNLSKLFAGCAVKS
In short: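 Human DNA polymerase α (20 μg/ml) or γ (50 μg/ml) in 50 mM Tris pH 7.5, 50 mM NaCl, activated calf thymus DNA, 20 μM each dNTP, [α-32P]dCTP, 5 mM MgCl2. Nucleotide inhibitor up to 1 mM. 37°C, quenched with EDTA at 30 min. Product measured by DE81 paper binding; IC50 by nonlinear fit.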

| inhibition [6] | IC50 [7] [µM] | SMILES | CC90 [1] [µM] | FC [2] | EC90 [3] [µM] | CC90 [4] [µM] | Selectivity ratio [5] |
| --- | --- | --- | --- | --- | --- | --- | --- |
| – | – | CC(C)OC(=O)[C@H](C)NP(=O)(OC[C@H]1O[C@@H](n2ccc(=O)[nH]c2=O)[C@](C)(F)[C@@H]1O)Oc1ccccc1 (some centres not stated) | < 3 | 4 | 4.32 | 12.8 | 16.4 |
| Active | 550 | C[C@@]1(F)[C@H](O)[C@@H](COP(=O)(O)OP(=O)(O)OP(=O)(O)O)O[C@H]1n1ccc(=O)[nH]c1=O [GS-461203] | – | – | – | – | – |
